Tests used:
[1] = test system: Radical scavenging activity; assay: Antioxidant activity assessed as [drug]/[DPPH]causing 50% DPPH radical scavenging activity after 5 mins; assay type: functional
Procedure, shortened: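 DPPH reacted with scavenger at 25 °C in 1.5 mL EtOH plus 0.5 mL 0.2 M acetate buffer (pH 5.5). DPPH started at 50–100 µM and test scavengers at 0.5–25 µM. Percent DPPH scavenging was read after 5 min and plotted against the [scavenger]/[DPPH] ratio. ECR50 is the ratio giving 50% scavenging.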

[2] = Antiradical activity against 2,2'-azobis-amidinopropane-induced linoleic acid peroxidation assessed as ratio of total oxyradical scavenging capacity to Trolox C; assay type: physicochemical
Procedure, shortened: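 Linoleic acid (0.63 mM) was autoxidized by 1 mM ABAP in 0.05 M phosphate buffer (pH 7.4) with 0.02% Lubrol, in air at 37 °C. Conjugated-diene formation was followed at 234 nm. Inhibitor was added once autoxidation ran at constant rate. Efficiency is expressed relative to Trolox C, with stoichiometric factors taken from lag-time ratios and Trolox n set at 2.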

| Structure (SMILES) | Activity [1] | Ratio [2] |
| --- | --- | --- |
| Oc1cccc(O)c1 [RESORCINOL] | 0.29 | 1.7 |
| CC1(C)CC(O)CC(C)(C)N1[O] [TEMPOL] | 64 | 0.4 |
